Data set [1] is described as follows: Selectivity index, ratio of CC50 for human MRC5 cells to EC50 for Leishmania infantum MHOM/MA(BE)/67/ITMAP263. The data set is classed as toxicity. To be noted: read-out: Ratio CC50/EC50.
The nature of data set [2]: Drug metabolism in mouse assessed as M12 metabolite formation. The format is ADME.
Data set [3] in a line: Drug metabolism in dog assessed as M12 metabolite formation. The format is ADME, Canis lupus familiaris.
Data set [4] can be described thus: Drug metabolism in rat assessed as M12 metabolite formation. The format is ADME.
The nature of data set [5]: Drug metabolism in human assessed as M12 metabolite formation. The format is ADME.
A short description of data set [6]: Drug metabolism in hamster assessed as M12 metabolite formation. The data set is classed as ADME, Mesocricetus auratus.
The nature of data set [7]: Toxicity in Sprague-Dawley rat at 50 mg/kg administered daily for 14 days. The data set is classed as organism-based. Conditions: in vivo, 336 h, time 14 day. An outline of the steps:
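Exploratory 14-day toxicology study with daily dosing in male and female Sprague-Dawley rats.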

A short description of data set [8]: Drug metabolism in dog liver microsomes at 10 uM incubated for 60 mins by LC-UV/MS analysis. The format is ADME, Canis lupus familiaris, Microsome. Conditions: 1 h. An outline of the steps:
(§1)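 Incubated at 10 μM with liver microsomes (1 mg/mL) from Beagle dog or Sprague-Dawley rat for 60 min. Reactions were stopped by precipitation with formic acid/acetonitrile, and metabolites were identified by LC-UV-MSn (n = 1–2).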

Data set [9] is described as follows: Genotoxicity in Salmonella typhimurium TA98 over 1 to 1000 ug in presence of S9 fraction by Ames test. The format is toxicity, subcellular. To be noted: salmonella enterica subsp. enterica serovar typhimurium, dose 1-1000 µg. An outline of the steps:
(§2)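 Mini-Ames reverse mutation screen in S. typhimurium TA98 and TA100, run with and without induced rat liver S9. Doses were 1.5, 4, 10, 25, 64, 160, 400 and 1000 μg per well. Positive controls were 2-aminoanthracene, 2-nitrofluorene and sodium azide; DMSO was the negative control.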
(The Ames test detects mutagens through reverse mutation in bacteria.)

Data set [10] is described as follows: Genotoxicity in Salmonella typhimurium TA100 over 1 to 1000 ug in absence of S9 fraction by Ames test. The format is toxicity. Conditions: salmonella enterica subsp. enterica serovar typhimurium, dose 1-1000 µg. In a few lines: as §2
A short description of data set [11]: Clearance in human. The format is ADME.
Data set [12] is described as follows: Genotoxicity in Salmonella typhimurium TA98 over 1 to 1000 ug in absence of S9 fraction by Ames test. The data set is classed as toxicity. Conditions: salmonella enterica subsp. enterica serovar typhimurium, dose 1-1000 µg. In a few lines: as §2
Data set [13] is described as follows: Drug metabolism in Sprague-Dawley rat liver microsomes at 10 uM incubated for 60 mins by LC-UV/MS analysis. The format is ADME, Microsome. To be noted: 1 h. In a few lines:
as §1
On the technique in general: Liver microsomes are vesicles of endoplasmic reticulum, rich in cytochrome P450 enzymes.

Data set [14] is described as follows: Drug metabolism in human liver microsomes at 10 uM incubated for 60 mins by LC-UV/MS analysis. To be noted: 1 h. The data set is classed as ADME, Microsome.
The nature of data set [15]: Permeability of compound in dog MDCK-MDR1 cells at 2 uM after 150 min by LC-MS/MS analysis. The data set is classed as ADME, cell-based, Canis lupus familiaris. Conditions: mdck-mdr1, 2.5 h. In a few lines:
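Bidirectional MDCK-MDR1 monolayer permeability. A→B and B→A transport was measured in triplicate over 150 min at 37 °C, 5% CO2, and quantified by LC-MS/MS as analyte/internal standard peak-area ratio.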

Data set [16] can be described thus: Genotoxicity in Salmonella typhimurium TA100 over 1 to 1000 ug in presence of S9 fraction by Ames test. The data set is classed as toxicity, subcellular. Conditions: salmonella enterica subsp. enterica serovar typhimurium, dose 1-1000 µg. An outline of the steps: as §2

SMILES strings stand for the structures. Some results are limits rather than exact numbers.

As for `Cn1nc(-c2ccccn2)cc1C(=O)Nc1ccc2c(c1)B(O)OC2`, the selectivity ratio in data set [1] was above 2.
Regarding `Cc1c(-c2ccccn2)coc1C(=O)Nc1ccc2c(c1)B(O)OC2`, the Drug metabolism entry in [2], in data set [3], in [4], in data set [5] and in data set [6] was “Metabolite_Detected” in each case. The selectivity ratio in data set [1] came out at 37.
In the case of `Cc1oc(C(=O)Nc2ccc3c(c2)B(O)OC3)cc1-c1ccccn1`, the selectivity ratio in data set [1] turned out to be 18.
The same measure, in the same setting: to `Cc1c(-c2ccccn2)csc1C(=O)Nc1ccc2c(c1)B(O)OC2` belongs 4; to `Cc1nn(C2CCC2)cc1C(=O)Nc1ccc2c(c1)B(O)OC2`, above 4.
Regarding `O=C(Nc1ccc2c(c1)B(O)OC2)c1cn(C(F)(F)F)nc1C(F)(F)F`, the selectivity ratio in data set [1] was above 31.
The same measure, in the same setting: the value for `Cc1cccc(-n2nnc(C(=O)Nc3ccc4c(c3)B(O)OC4)c2C)n1` was above 10; that for `O=C(Nc1ccc2c(c1)B(O)OC2)c1cn(C2CCC2)nc1C(F)(F)F` was 53.
Still for that read-out and setting: the value for `Cc1nn(CCC(F)(F)F)cc1C(=O)Nc1ccc2c(c1)B(O)OC2` was above 11.
On the same count and under the same terms, the value for `O=C(Nc1ccc2c(c1)B(O)OC2)c1cn(CC(F)(F)F)nc1C(F)(F)F` was above 40; that for `O=C(Nc1ccc2c(c1)B(O)OC2)c1nnc(-c2ccccn2)o1` was above 32; that for `O=C(Nc1ccc2c(c1)B(O)OC2)c1cn(CCC(F)(F)F)nc1C(F)(F)F` was 38.
Regarding `COc1cccc(-n2ncc(C(=O)Nc3ccc4c(c3)B(O)OC4)c2C)n1`, in [1], the selectivity ratio was 31.
For the compound `Cc1c(C(=O)Nc2ccc3c(c2)B(O)OC3)nnn1-c1ccccn1`, the Activity entry in data set [7], in data set [9], in data set [10], in [12] and in data set [16] was “Non-Toxic” throughout. Moreover, the Drug metabolism entry in data set [8], in data set [13] and in [14] was “Metabolite_Notdetected” each time. This compound came in with a clearance in data set [11] of 1 mL/min/kg. The selectivity ratio in [1] was above 39. For the same compound, in data set [15], the permeability entry was “Permeable”.
Turning to `Cc1nn(-c2ccccn2)cc1C(=O)Nc1ccc2c(c1)B(O)OC2`, in [1], the selectivity ratio was above 11.
Same read-out and setting: the value for `Cc1cccc(-n2ncc(C(=O)Nc3ccc4c(c3)B(O)OC4)c2C)n1` was 25; that for `Cn1nc(C(=O)Nc2ccc3c(c2)B(O)OC3)cc1-c1ccccn1` was 31.
Same read-out and setting: to `Cc1c(C(=O)Nc2ccc3c(c2)B(O)OC3)nnn1-c1cccnc1` belongs above 1.8.
The same measure, in the same setting: to `Cc1c(C(=O)Nc2ccc3c(c2)B(O)OC3)nnn1-c1ccccc1` belongs above 1.7; to `O=C(Nc1ccc2c(c1)B(O)OC2)c1cn(-c2ccccn2)nn1`, 30.
As for `Cc1c(C(=O)Nc2ccc3c(c2)B(O)OC3)cnn1CCC(F)(F)F`, the selectivity ratio in [1] was above 5.
On the same count and under the same terms, the value for `O=C(Nc1ccc2c(c1)B(O)OC2)c1cc(-c2ccccn2)n[nH]1` was 8.
On the same count and under the same terms, the value for `CCCCCCCCCCCCCCCCOP(=O)([O-])OCC[N+](C)(C)C` [MILTEFOSINE] was above 6.2; that for `COc1cccc(-n2nnc(C(=O)Nc3ccc4c(c3)B(O)OC4)c2C)n1` was above 80.
`O=C(Nc1ccc2c(c1)B(O)OC2)c1cn(-c2ccccn2)nc1C(F)(F)F`: in data set [1], the selectivity ratio was 1.6.
On the same count and under the same terms, to `Cc1c(C(=O)Nc2ccc3c(c2)B(O)OC3)cnn1-c1ccccn1` belongs 15; to `O=C(Nc1ccc2c(c1)B(O)OC2)c1cn(C2CCOCC2)nc1C(F)(F)F`, above 21; to `COc1ccccc1-n1cc(C(=O)Nc2ccc3c(c2)B(O)OC3)c(C)n1`, 7.3.
As for `O=C(Nc1ccc2c(c1)B(O)OC2)c1cn(-c2ccc(Cl)cc2)nc1C(F)(F)F`, the selectivity ratio in [1] was 2.
Still for that read-out and setting: to `O=C(Nc1ccc2c(c1)B(O)OC2)c1ccc(F)cc1C(F)(F)F` belongs above 24.

By clearance is commonly meant the rate of elimination divided by the concentration.

The record behind these values is ChEMBL document CHEMBL4831547, “DNDI-6148: A Novel Benzoxaborole Preclinical Candidate for the Treatment of Visceral Leishmaniasis” (J Med Chem, 2021).
